≈ marks a conversion by molar mass, not a printed value.
What follows are compounds tested on Staphylococcus aureus (assay: Antibacterial activity against methicillin-resistant Staphylococcus aureus isolate 8 incubated overnight by agar dilution method).
Type: functional
Outline: (§1)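 MIC by agar dilution. Strains were grown overnight in LB broth and diluted, then about 10^4 CFU (2 μL spots) were spotted onto LB agar plates containing test compound at 0.5 to 8 μg mL−1 agar. Plates were incubated overnight at 37 °C and inspected for growth. Clinical MSSA and MRSA isolates came from local hospitals.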

Row | SMILES | MIC [µg/mL]
1 | C[C@]12C[C@]34C[C@@H]1C[C@H](O2)[C@H]3[C@](C)(CCC(=O)Nc1c(O)ccc(C(=O)O)c1O)C(=O)C[C@@H]4SC(=O)c1ccc(Br)cc1 | 1 (≈ 1.52 µM)
2 | C[C@]12C[C@]34C[C@@H]1C[C@H](O2)[C@H]3[C@](C)(CCC(=O)Nc1c(O)ccc(C(=O)O)c1O)C(=O)C[C@@H]4SC(=O)c1ccccc1C(F)(F)F | 1 (≈ 1.54 µM)
3 | C[C@]12C[C@]34C[C@@H]1C[C@H](O2)[C@H]3[C@](C)(CCC(=O)Nc1c(O)ccc(C(=O)O)c1O)C(=O)C[C@@H]4SC(=O)c1ccc2ccccc2c1 | 1 (≈ 1.59 µM)
4 | C[C@]12C[C@]34C[C@@H]1C[C@H](O2)[C@H]3[C@](C)(CCC(=O)Nc1c(O)ccc(C(=O)O)c1O)C(=O)C[C@@H]4SC(=O)c1cccc(F)c1 | 1 (≈ 1.67 µM)

Each compound was assayed on Staphylococcus aureus (assay: Antibacterial activity against methicillin-sensitive Staphylococcus aureus isolate 2 incubated overnight by agar dilution method).
Type: functional
Outline: as §1

Row | SMILES | MIC [µg/mL]
5 | C[C@]12C[C@]34C[C@@H]1C[C@H](O2)[C@H]3[C@](C)(CCC(=O)Nc1c(O)ccc(C(=O)O)c1O)C(=O)C[C@@H]4SC(=O)c1ccc(Br)cc1 | 1 (≈ 1.52 µM)
6 | C[C@]12C[C@]34C[C@@H]1C[C@H](O2)[C@H]3[C@](C)(CCC(=O)Nc1c(O)ccc(C(=O)O)c1O)C(=O)C[C@@H]4SC(=O)c1ccccc1C(F)(F)F | 1 (≈ 1.54 µM)
7 | C[C@]12C[C@]34C[C@@H]1C[C@H](O2)[C@H]3[C@](C)(CCC(=O)Nc1c(O)ccc(C(=O)O)c1O)C(=O)C[C@@H]4SC(=O)c1ccc2ccccc2c1 | 0.5 (≈ 0.794 µM)
8 | C[C@]12C[C@]34C[C@@H]1C[C@H](O2)[C@H]3[C@](C)(CCC(=O)Nc1c(O)ccc(C(=O)O)c1O)C(=O)C[C@@H]4SC(=O)c1cccc(F)c1 | 1 (≈ 1.67 µM)

What follows are compounds tested on Staphylococcus aureus (assay: Antibacterial activity against methicillin-sensitive Staphylococcus aureus isolate 4 incubated overnight by agar dilution method).
Type: functional
Outline: as §1

Row | SMILES | MIC [µg/mL]
9 | C[C@]12C[C@]34C[C@@H]1C[C@H](O2)[C@H]3[C@](C)(CCC(=O)Nc1c(O)ccc(C(=O)O)c1O)C(=O)C[C@@H]4SC(=O)c1ccc(Br)cc1 | 1 (≈ 1.52 µM)
10 | C[C@]12C[C@]34C[C@@H]1C[C@H](O2)[C@H]3[C@](C)(CCC(=O)Nc1c(O)ccc(C(=O)O)c1O)C(=O)C[C@@H]4SC(=O)c1ccccc1C(F)(F)F | 1 (≈ 1.54 µM)
11 | C[C@]12C[C@]34C[C@@H]1C[C@H](O2)[C@H]3[C@](C)(CCC(=O)Nc1c(O)ccc(C(=O)O)c1O)C(=O)C[C@@H]4SC(=O)c1ccc2ccccc2c1 | 0.5 (≈ 0.794 µM)
12 | C[C@]12C[C@]34C[C@@H]1C[C@H](O2)[C@H]3[C@](C)(CCC(=O)Nc1c(O)ccc(C(=O)O)c1O)C(=O)C[C@@H]4SC(=O)c1cccc(F)c1 | 1 (≈ 1.67 µM)

Each compound was assayed on Staphylococcus aureus (assay: Antibacterial activity against methicillin-resistant Staphylococcus aureus isolate 7 incubated overnight by agar dilution method).
Type: functional
Outline: as §1

Row | SMILES | MIC [µg/mL]
13 | C[C@]12C[C@]34C[C@@H]1C[C@H](O2)[C@H]3[C@](C)(CCC(=O)Nc1c(O)ccc(C(=O)O)c1O)C(=O)C[C@@H]4SC(=O)c1ccc(Br)cc1 | 1 (≈ 1.52 µM)
14 | C[C@]12C[C@]34C[C@@H]1C[C@H](O2)[C@H]3[C@](C)(CCC(=O)Nc1c(O)ccc(C(=O)O)c1O)C(=O)C[C@@H]4SC(=O)c1ccccc1C(F)(F)F | 2 (≈ 3.09 µM)
15 | C[C@]12C[C@]34C[C@@H]1C[C@H](O2)[C@H]3[C@](C)(CCC(=O)Nc1c(O)ccc(C(=O)O)c1O)C(=O)C[C@@H]4SC(=O)c1ccc2ccccc2c1 | 4 (≈ 6.35 µM)
16 | C[C@]12C[C@]34C[C@@H]1C[C@H](O2)[C@H]3[C@](C)(CCC(=O)Nc1c(O)ccc(C(=O)O)c1O)C(=O)C[C@@H]4SC(=O)c1cccc(F)c1 | 2 (≈ 3.35 µM)

The compounds below were run on Staphylococcus aureus (assay: Antibacterial activity against methicillin-sensitive Staphylococcus aureus isolate 3 incubated overnight by agar dilution method).
Type: functional
Outline: as §1

Row | SMILES | MIC [µg/mL]
17 | C[C@]12C[C@]34C[C@@H]1C[C@H](O2)[C@H]3[C@](C)(CCC(=O)Nc1c(O)ccc(C(=O)O)c1O)C(=O)C[C@@H]4SC(=O)c1ccc(Br)cc1 | 1 (≈ 1.52 µM)
18 | C[C@]12C[C@]34C[C@@H]1C[C@H](O2)[C@H]3[C@](C)(CCC(=O)Nc1c(O)ccc(C(=O)O)c1O)C(=O)C[C@@H]4SC(=O)c1ccccc1C(F)(F)F | 1 (≈ 1.54 µM)
19 | C[C@]12C[C@]34C[C@@H]1C[C@H](O2)[C@H]3[C@](C)(CCC(=O)Nc1c(O)ccc(C(=O)O)c1O)C(=O)C[C@@H]4SC(=O)c1ccc2ccccc2c1 | 0.5 (≈ 0.794 µM)
20 | C[C@]12C[C@]34C[C@@H]1C[C@H](O2)[C@H]3[C@](C)(CCC(=O)Nc1c(O)ccc(C(=O)O)c1O)C(=O)C[C@@H]4SC(=O)c1cccc(F)c1 | 1 (≈ 1.67 µM)

What follows are compounds tested on Staphylococcus aureus (assay: Antibacterial activity against methicillin-resistant Staphylococcus aureus isolate 5 incubated overnight by agar dilution method).
Type: functional
Outline: as §1

Row | SMILES | MIC [µg/mL]
21 | C[C@]12C[C@]34C[C@@H]1C[C@H](O2)[C@H]3[C@](C)(CCC(=O)Nc1c(O)ccc(C(=O)O)c1O)C(=O)C[C@@H]4SC(=O)c1ccc(Br)cc1 | 2 (≈ 3.04 µM)
22 | C[C@]12C[C@]34C[C@@H]1C[C@H](O2)[C@H]3[C@](C)(CCC(=O)Nc1c(O)ccc(C(=O)O)c1O)C(=O)C[C@@H]4SC(=O)c1ccccc1C(F)(F)F | 1 (≈ 1.54 µM)
23 | C[C@]12C[C@]34C[C@@H]1C[C@H](O2)[C@H]3[C@](C)(CCC(=O)Nc1c(O)ccc(C(=O)O)c1O)C(=O)C[C@@H]4SC(=O)c1ccc2ccccc2c1 | 2 (≈ 3.18 µM)
24 | C[C@]12C[C@]34C[C@@H]1C[C@H](O2)[C@H]3[C@](C)(CCC(=O)Nc1c(O)ccc(C(=O)O)c1O)C(=O)C[C@@H]4SC(=O)c1cccc(F)c1 | 1 (≈ 1.67 µM)

The compounds below were run on Staphylococcus aureus (assay: Antibacterial activity against methicillin-resistant Staphylococcus aureus isolate 11 incubated overnight by agar dilution method).
Type: functional
Outline: as §1

Row | SMILES | MIC [µg/mL]
25 | C[C@]12C[C@]34C[C@@H]1C[C@H](O2)[C@H]3[C@](C)(CCC(=O)Nc1c(O)ccc(C(=O)O)c1O)C(=O)C[C@@H]4SC(=O)c1ccc(Br)cc1 | 2 (≈ 3.04 µM)
26 | C[C@]12C[C@]34C[C@@H]1C[C@H](O2)[C@H]3[C@](C)(CCC(=O)Nc1c(O)ccc(C(=O)O)c1O)C(=O)C[C@@H]4SC(=O)c1ccccc1C(F)(F)F | 4 (≈ 6.18 µM)
27 | C[C@]12C[C@]34C[C@@H]1C[C@H](O2)[C@H]3[C@](C)(CCC(=O)Nc1c(O)ccc(C(=O)O)c1O)C(=O)C[C@@H]4SC(=O)c1ccc2ccccc2c1 | 4 (≈ 6.35 µM)
28 | C[C@]12C[C@]34C[C@@H]1C[C@H](O2)[C@H]3[C@](C)(CCC(=O)Nc1c(O)ccc(C(=O)O)c1O)C(=O)C[C@@H]4SC(=O)c1cccc(F)c1 | 2 (≈ 3.35 µM)

What follows are compounds tested on Staphylococcus aureus (assay: Antibacterial activity against methicillin-resistant Staphylococcus aureus isolate 10 incubated overnight by agar dilution method).
Type: functional
Outline: as §1

Row | SMILES | MIC [µg/mL]
29 | C[C@]12C[C@]34C[C@@H]1C[C@H](O2)[C@H]3[C@](C)(CCC(=O)Nc1c(O)ccc(C(=O)O)c1O)C(=O)C[C@@H]4SC(=O)c1ccc(Br)cc1 | 1 (≈ 1.52 µM)
30 | C[C@]12C[C@]34C[C@@H]1C[C@H](O2)[C@H]3[C@](C)(CCC(=O)Nc1c(O)ccc(C(=O)O)c1O)C(=O)C[C@@H]4SC(=O)c1ccccc1C(F)(F)F | 1 (≈ 1.54 µM)
31 | C[C@]12C[C@]34C[C@@H]1C[C@H](O2)[C@H]3[C@](C)(CCC(=O)Nc1c(O)ccc(C(=O)O)c1O)C(=O)C[C@@H]4SC(=O)c1ccc2ccccc2c1 | 1 (≈ 1.59 µM)
32 | C[C@]12C[C@]34C[C@@H]1C[C@H](O2)[C@H]3[C@](C)(CCC(=O)Nc1c(O)ccc(C(=O)O)c1O)C(=O)C[C@@H]4SC(=O)c1cccc(F)c1 | 1 (≈ 1.67 µM)

These compounds were tested on Staphylococcus aureus (assay: Antibacterial activity against methicillin-resistant Staphylococcus aureus isolate 6 incubated overnight by agar dilution method).
Type: functional
Outline: as §1

Row | SMILES | MIC [µg/mL]
33 | C[C@]12C[C@]34C[C@@H]1C[C@H](O2)[C@H]3[C@](C)(CCC(=O)Nc1c(O)ccc(C(=O)O)c1O)C(=O)C[C@@H]4SC(=O)c1ccc(Br)cc1 | 1 (≈ 1.52 µM)
34 | C[C@]12C[C@]34C[C@@H]1C[C@H](O2)[C@H]3[C@](C)(CCC(=O)Nc1c(O)ccc(C(=O)O)c1O)C(=O)C[C@@H]4SC(=O)c1ccccc1C(F)(F)F | 1 (≈ 1.54 µM)
35 | C[C@]12C[C@]34C[C@@H]1C[C@H](O2)[C@H]3[C@](C)(CCC(=O)Nc1c(O)ccc(C(=O)O)c1O)C(=O)C[C@@H]4SC(=O)c1ccc2ccccc2c1 | 1 (≈ 1.59 µM)
36 | C[C@]12C[C@]34C[C@@H]1C[C@H](O2)[C@H]3[C@](C)(CCC(=O)Nc1c(O)ccc(C(=O)O)c1O)C(=O)C[C@@H]4SC(=O)c1cccc(F)c1 | 1 (≈ 1.67 µM)

Each compound was assayed on Staphylococcus aureus (assay: Antibacterial activity against Staphylococcus aureus ATCC 29213 incubated overnight by agar dilution method).
Type: functional
Outline: as §1

Row | SMILES | MIC [µg/mL]
37 | C[C@]12C[C@]34C[C@@H]1C[C@H](O2)[C@H]3[C@](C)(CCC(=O)Nc1c(O)ccc(C(=O)O)c1O)C(=O)C[C@@H]4SC(=O)c1ccc(Br)cc1 | 1 (≈ 1.52 µM)
38 | C[C@]12C[C@]34C[C@@H]1C[C@H](O2)[C@H]3[C@](C)(CCC(=O)Nc1c(O)ccc(C(=O)O)c1O)C(=O)C[C@@H]4SC(=O)c1ccccc1C(F)(F)F | 2 (≈ 3.09 µM)
39 | C[C@]12C[C@]34C[C@@H]1C[C@H](O2)[C@H]3[C@](C)(CCC(=O)Nc1c(O)ccc(C(=O)O)c1O)C(=O)C[C@@H]4SC(=O)c1ccc2ccccc2c1 | 2 (≈ 3.18 µM)
40 | C[C@]12C[C@]34C[C@@H]1C[C@H](O2)[C@H]3[C@](C)(CCC(=O)Nc1c(O)ccc(C(=O)O)c1O)C(=O)C[C@@H]4SC(=O)c1cccc(F)c1 | 2 (≈ 3.35 µM)

The compounds below were run on Staphylococcus aureus (assay: Antibacterial activity against methicillin-resistant Staphylococcus aureus isolate 9 incubated overnight by agar dilution method).
Type: functional
Outline: as §1

Row | SMILES | MIC [µg/mL]
41 | C[C@]12C[C@]34C[C@@H]1C[C@H](O2)[C@H]3[C@](C)(CCC(=O)Nc1c(O)ccc(C(=O)O)c1O)C(=O)C[C@@H]4SC(=O)c1ccc(Br)cc1 | 1 (≈ 1.52 µM)
42 | C[C@]12C[C@]34C[C@@H]1C[C@H](O2)[C@H]3[C@](C)(CCC(=O)Nc1c(O)ccc(C(=O)O)c1O)C(=O)C[C@@H]4SC(=O)c1ccccc1C(F)(F)F | 1 (≈ 1.54 µM)
43 | C[C@]12C[C@]34C[C@@H]1C[C@H](O2)[C@H]3[C@](C)(CCC(=O)Nc1c(O)ccc(C(=O)O)c1O)C(=O)C[C@@H]4SC(=O)c1ccc2ccccc2c1 | 1 (≈ 1.59 µM)
44 | C[C@]12C[C@]34C[C@@H]1C[C@H](O2)[C@H]3[C@](C)(CCC(=O)Nc1c(O)ccc(C(=O)O)c1O)C(=O)C[C@@H]4SC(=O)c1cccc(F)c1 | 1 (≈ 1.67 µM)

The compounds below were run on Staphylococcus aureus (assay: Antibacterial activity against methicillin-sensitive Staphylococcus aureus isolate 1 incubated overnight by agar dilution method).
Type: functional
Outline: as §1

Row | SMILES | MIC [µg/mL]
45 | C[C@]12C[C@]34C[C@@H]1C[C@H](O2)[C@H]3[C@](C)(CCC(=O)Nc1c(O)ccc(C(=O)O)c1O)C(=O)C[C@@H]4SC(=O)c1ccc(Br)cc1 | 1 (≈ 1.52 µM)
46 | C[C@]12C[C@]34C[C@@H]1C[C@H](O2)[C@H]3[C@](C)(CCC(=O)Nc1c(O)ccc(C(=O)O)c1O)C(=O)C[C@@H]4SC(=O)c1ccccc1C(F)(F)F | 1 (≈ 1.54 µM)
47 | C[C@]12C[C@]34C[C@@H]1C[C@H](O2)[C@H]3[C@](C)(CCC(=O)Nc1c(O)ccc(C(=O)O)c1O)C(=O)C[C@@H]4SC(=O)c1ccc2ccccc2c1 | 1 (≈ 1.59 µM)
48 | C[C@]12C[C@]34C[C@@H]1C[C@H](O2)[C@H]3[C@](C)(CCC(=O)Nc1c(O)ccc(C(=O)O)c1O)C(=O)C[C@@H]4SC(=O)c1cccc(F)c1 | 1 (≈ 1.67 µM)

From ChEMBL document CHEMBL4138284, “Biomimetic Stereoselective Sulfa-Michael Addition Leads to Platensimycin and Platencin Sulfur Analogues against Methicillin-Resistant Staphylococcus aureus” (J Nat Prod, 2018)
